The subject of the assay is Mus musculus. Briefly: Antiarrhythmic activity in chloroform induced ventricular arrhythmia in mice, 15 min before exposure to chloroform intraperitoneal administration. It is filed as functional, Heart. A digest of the protocol: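 Female ICR mice (20-25 g) dosed ip; 15 min later placed 2 min in 2-L glass chamber saturated with chloroform vapor (150 mL chloroform warmed at 33 °C). Chest opened, ventricular ECG recorded 1 min via silver electrodes. Dose judged effective if ventricular rate <400 bpm just after thoracotomy; 3-10 mice per dose level; ED50 for protection from ventricular tachycardia calculated.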

The mark [1] stands for this setting: Mus musculus, Heart, ip, read-out: ED50.

The record followed here is ChEMBL document CHEMBL1125387, “Synthesis and biological action of the aminotetrahydroisoquinocarbazoles and related compounds: a new class of compounds with antiarrhythmic activity” (1992).

The term ED50 denotes the midpoint of the dose-response relation.

Consider `N[C@@H]1Cc2c3n(c4ccccc24)C(=O)C[C@H]2CC[C@@H]1[C@@H]32.O=C(O)/C=C/C(=O)O`, for which the ED50 under setting [1] was determined as 40 mg/kg.
On the same count and under the same terms, the same measure for `N[C@@H]1Cc2c3n(c4ccccc24)C(=O)C[C@H]2CCC[C@@H]1[C@@H]32.O=C(O)/C=C/C(=O)O`: 32 mg/kg.
Still for that read-out and setting: the same measure for `CC[C@]12CCC[C@@H]3[C@H]1c1c(c4c(O)cccc4n1C(=O)C2)C[C@H]3C(=O)NN`: greater than 40 mg/kg; for `N[C@@H]1Cc2c3n(c4ccccc24)C(=O)C[C@H]2CCCC[C@@H]1[C@@H]32.O=C(O)/C=C/C(=O)O`: 80 mg/kg.
For `N[C@@H]1Cc2c3n(c4ccccc24)C(=O)CC[C@H]3C1.O=C(O)/C=C/C(=O)O`, the ED50 under setting [1] is greater than 40 mg/kg.
`CC[C@]12CCC[C@@H]3[C@H]1c1c(c4cc(O)ccc4n1C(=O)C2)C[C@H]3C(=O)NCCN1CCCC1`: the ED50 under setting [1] is greater than 40 mg/kg.
The same measure, in the same setting: under `CCCC[C@@]12CCC[C@H]3[C@H](N)Cc4c(n(c5ccc(O)cc45)C(=O)C1)[C@H]32` stands 12 mg/kg; under `CC(C)[C@@]12CCC[C@H]3[C@H](N)Cc4c(n(c5ccc(O)cc45)C(=O)C1)[C@H]32`, 8.4 mg/kg.
The same measure, in the same setting: under `C[C@@]12CCC[C@H]3[C@H](N)Cc4c(n(c5ccc(O)cc45)C(=O)C1)[C@H]32` stands greater than 40 mg/kg; under `CC[C@]12CCC[C@@H]3[C@H]1c1c(c4cc(O)ccc4n1C(=O)C2)C[C@H]3C(=O)OCCN1CCN(C)CC1`, 34 mg/kg; under `N[C@@H]1Cc2c3n(c4ccc(O)cc24)C(=O)C[C@@]2(CCc4ccccc4)CCC[C@@H]1[C@@H]32`, greater than 40 mg/kg.
For `N[C@@H]1Cc2c3n(c4ccc(O)cc24)C(=O)C[C@H]2CCC[C@@H]1[C@@H]32`, under setting [1], the ED50 is greater than 40 mg/kg.
With `N[C@@H]1Cc2c3n(c4ccc(O)cc24)C(=O)C[C@@]2(Cc4ccccc4)CCC[C@@H]1[C@@H]32`, under setting [1], the ED50 was greater than 40 mg/kg.
The same measure, in the same setting: the same measure for `N[C@@H]1Cc2c3n(c4cccc(O)c24)C(=O)C[C@@]2(CCc4ccccc4)CCC[C@@H]1[C@@H]32`: greater than 40 mg/kg; for `CC[C@@]12CCC[C@H]3CCc4c(n(c5ccccc45)C(=O)C1)[C@H]32`: greater than 40 mg/kg.
The same measure, in the same setting: the same measure for `Cl.NCCc1cn(C(=O)CC2CCCCC2)c2ccccc12`: 48 mg/kg.
The same measure, in the same setting: under `CC[C@@]12CCC[C@H]3[C@H](N)Cc4c(n(c5cc(O)c(O)cc45)C(=O)C1)[C@H]32.Cl` stands 7 mg/kg; under `C[C@@]12CCC[C@H]3[C@H](N)Cc4c(n(c5cc(O)c(O)cc45)C(=O)C1)[C@H]32.Cl`, 34 mg/kg; under `CC[C@@]12CCC[C@H]3[C@H](N)Cc4c(n(c5cc(OC)c(OC)cc45)C(=O)C1)[C@H]32.Cl`, 34 mg/kg.
In the case of `CC[C@@]12CCC[C@H]3[C@H](N)Cc4c(n(c5cccc(O)c45)C(=O)C1)[C@H]32.Cl`, the ED50 under setting [1] came out at 6 mg/kg.
Still for that read-out and setting: the same measure for `CCC[C@@]12CCC[C@H]3[C@H](N)Cc4c(n(c5cc(O)c(O)cc45)C(=O)C1)[C@H]32.Cl`: 20 mg/kg; for `Cl.N[C@@H]1Cc2c3n(c4cc(O)c(O)cc24)C(=O)C[C@H]2CCC[C@@H]1[C@@H]32`: greater than 40 mg/kg.
Take `C[C@@]12CCC[C@H]3[C@H](N)Cc4c(n(c5cccc(O)c45)C(=O)C1)[C@H]32.Cl`: the ED50 under setting [1] was determined as 8 mg/kg.
In the case of `CCC[C@@]12CCC[C@H]3[C@H](N)Cc4c(n(c5cccc(O)c45)C(=O)C1)[C@H]32.Cl`, the ED50 under setting [1] stood at 20 mg/kg.
Regarding `Cl.N[C@@H]1Cc2c3n(c4cccc(O)c24)C(=O)C[C@H]2CCC[C@@H]1[C@@H]32` (stereo in doubt; 10), the ED50 under setting [1] was determined as 10 mg/kg.
For the molecule `Cl.N[C@@H]1Cc2c3n(c4cccc(O)c24)C(=O)C[C@H]2CCC[C@@H]1[C@@H]32` (stereo in doubt; (+)-10), the ED50 is 5 mg/kg.
Regarding `CC(C)N(CCC(C(N)=O)(c1ccccc1)c1ccccn1)C(C)C` (configuration not stated) [DISOPYRAMIDE], the ED50 under setting [1] was found to be 11.8 mg/kg.
